OX1R antag-1: OX1R (human) antagonism | O43613 | OX1R-expressing cells, FRET antagonist read-out | inhibition, % at 6.6 µM | 1.8% of 330,000 active | AID 485270; in the data active = inhibition mostly above about 38%, no sharp cut-off; inactive = mostly below about 40%;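 also: 0% = agonist challenge alone and 100% = reference antagonist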
OX1R antag-2: blocks the human orexin 1 receptor. 0.43% of 330,000 active. inhibition, % at 5 µM. CHO/OX1R cells, Fluo-8 calcium fluorescence, orexin A;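 active = inhibition above its plate's threshold, mean inhibition of all tested compounds on the plate plus 3 SD, cut at about 37% in these data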;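 also: 0% = orexin A challenge wells and 100% = SB-334867-A antagonist wells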
CHO parental Ca: signal in parental CHO cells, OX1R antagonist counter-screen; 0.63% of 330,000 active; parental CHO-K1, ATP-induced calcium, Fluo-8 fluorescence; inhibition, % at 5.6 µM;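 active = inhibition above that plate's mean sample inhibition plus 3 SD, cut at about 26% in these data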;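 also: 0% = ATP-challenged DMSO wells and 100% = DMSO wells without ATP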
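Material: Parental CHO cells | Reagent: ATP | Compound dosing: Single nominal dose of 5.6 µM per compound | Detection: Intracellular calcium via Fluo-8 no-wash fluorescent dye | Read-out: % inhibition of ATP-induced calcium mobilization | Benchmarks: Low control ATP plus DMSO, high control DMSO only | Replicates: Singlicate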
TRPML3 agonist: agonists of human TRPML3 channel | activation, % at 3 µM | Q8TDD5 | HEK293 TRPML3-YFP, Fluo-8 calcium fluorescence; 100% = the carbachol control signal | 0.29% of 220,000 active;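 active = activation above its plate's cutoff, the mean activation of the plate's test wells plus 3 SD, cut at about 12% in these data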;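 also: 0% = DMSO only wells and 100% = carbachol wells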
Target sequence (Q8TDD5 whole entry, looked up): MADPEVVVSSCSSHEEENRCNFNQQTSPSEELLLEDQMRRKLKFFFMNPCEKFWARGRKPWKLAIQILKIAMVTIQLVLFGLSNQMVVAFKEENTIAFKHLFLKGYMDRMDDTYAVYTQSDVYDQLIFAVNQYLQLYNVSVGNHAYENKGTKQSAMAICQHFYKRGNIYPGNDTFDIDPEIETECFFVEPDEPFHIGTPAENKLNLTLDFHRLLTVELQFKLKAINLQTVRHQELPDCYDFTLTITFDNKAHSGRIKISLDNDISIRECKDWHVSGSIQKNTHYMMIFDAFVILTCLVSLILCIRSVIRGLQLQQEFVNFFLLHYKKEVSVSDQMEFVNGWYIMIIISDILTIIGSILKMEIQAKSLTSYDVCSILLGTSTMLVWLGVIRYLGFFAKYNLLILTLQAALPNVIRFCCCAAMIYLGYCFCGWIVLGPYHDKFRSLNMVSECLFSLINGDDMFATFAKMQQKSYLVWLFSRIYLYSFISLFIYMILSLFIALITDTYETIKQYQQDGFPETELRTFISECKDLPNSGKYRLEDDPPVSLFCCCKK
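Test system – HEK293 line with stable expression of human TRPML3-YFP channel · Control set – carbachol 87 µM final as high control (100%), DMSO as low control (0%) · Signal – Fluo-8 calcium dye fluorescence, ex 470-495, em 515-575 nm · Incubation – 1-h 37 °C dye load, 5-s basal, 120-s post-compound reads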
zfTRPN1 agonist: zebrafish TRPN1 (NompC) channel agonism. 0.18% of 220,000 active. activation, % at 3 µM. HEK293 zebrafish TRPN1-YFP, Fluo-8 calcium fluorescence; 100% = response to 87 µM carbachol. AID 1424;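 active = activation above its plate's cutoff, the mean activation of test wells on that plate plus 3 SD, cut at about 19% in these data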;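 also: 0% = DMSO alone and 100% = 87 µM carbachol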
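Material: zebrafish TRPN1-YFP in HEK293 cells; Doses: single test compound dose, 3 µM nominal, 0.3% DMSO; Timing: dye loading 1 h at 37 °C, then 30 min room temperature; Technique: intracellular calcium fluorescence with Fluo-8; Benchmarks: high carbachol 87 µM, low DMSO alone.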
An asterisk follows results filed as active; nt = no result given. Rows were chosen to be rich in hits. Some 2.5% of all compounds tested hit in one or more screens of this group.

SMILES	OX1R antag-1	OX1R antag-2	CHO parental Ca	TRPML3 agonist	zfTRPN1 agonist
O=C(CCCN1C(=O)/C(=C/c2ccccc2Cl)SC1=S)N1CCOCC1	20	-41	-18	nt	nt
O=C(N/N=C/c1ccc(Cl)c([N+](=O)[O-])c1)c1ccc2nc[nH]c2c1	58*	-3	-6	0	0
Cc1ccc(NC(=O)c2cc(C)nc3ccccc23)cc1	2	-12	-11	nt	nt
Cc1cc(SCC(=O)Nc2ccccc2C)nc(C)n1	4	11	-5	0	0
O=C(N/N=C/c1ccc([N+](=O)[O-])o1)C(=O)Nc1ccc(C(=O)O)cc1	60	-7	-3	1	0
Cc1cc(C)c2c(N)c(C(=O)Nc3ccccc3F)sc2n1	3	-20	-14	nt	nt
Cc1ccc(C)c(S(=O)(=O)N2CCCC2CNC(=O)C(=O)NCCc2ccccc2)c1 (stereo not given)	38*	-3	-22	nt	nt
COc1ccc2c(c1)Cc1sc(NC(=O)c3ccco3)nc1-2	65*	-6	-18	0	-2
CCOc1ccc(OCCC(=O)N2CCc3cc(OC)c(OC)cc3C2)cc1	5	-37	-23	nt	nt
O=C(CCCCCN1C(=O)c2ccccc2C1=O)Nc1ccc(C(=O)O)cc1	1	-5	4	nt	nt
O=C(NCc1cccnc1)[C@@H]1CC=C[C@@H]2CCN(Cc3ccccc3)C(=O)[C@@H]21	44	9	-13	nt	nt
COC(=O)C1CCN(C(=O)COC(=O)CSc2ccc(C(N)=O)cc2[N+](=O)[O-])CC1	37*	-7	-1	nt	nt
Cc1nn(C)c(C)c1CN(Cc1nc(CCC(C)C)no1)C(C)C	21	34	41*	4	10
CC(=O)N(Cc1ccccc1)c1ncc2c(n1)c(=O)c(C#N)c1ccccn12	63*	4	-15	1	1
Cc1ccc(S(=O)(=O)/N=C2/NC(=O)/C(=C/c3ccccc3)S2)cc1	48	-26	-20	0	-2
CCCNC(=O)c1c(CSc2ccc(Cl)cc2)noc1C(=O)NCc1ccccc1	33	-22	-21	nt	nt
Cc1ccccc1Nc1nc(N)nc(CSc2nc3ccccc3s2)n1	67*	2	-34	0	-1
Cc1cc(C)n(-c2nc(Nc3ccccc3C(F)(F)F)nc(-n3nc(C)cc3C)n2)n1	60	62*	42*	-1	0
Cc1ccc(C(=O)Nc2ccccc2C(=O)NC(Cc2c[nH]c3ccccc23)C(=O)O)cc1 (stereo not given)	50*	-20	-20	0	0
C/C(=N\Nc1ccc(S(N)(=O)=O)cc1[N+](=O)[O-])c1ccco1	41*	8	16	-2	-2
Cc1cc(C)c(S(=O)(=O)N2CCN(C(=O)C3CCCO3)CC2)c(C)c1 (stereo not given)	8	-9	-7	nt	nt
O=C(O)CC1(CC(=O)Nc2cc(C(F)(F)F)cc(C(F)(F)F)c2)CCCCC1	42*	2	-2	5	10
O=C(Nc1ccc(Cl)c(C(F)(F)F)c1)[C@@H]1CC=C[C@@H]2CCN(C3CC3)C(=O)[C@@H]21	62*	-10	-27	nt	nt
COc1cccc2cc(C(=O)NCCN3CCOCC3)c(=O)oc12	39*	-5	-13	nt	nt
O=C(NCc1ccco1)c1ccccc1NS(=O)(=O)c1ccc(Cl)s1	38	-2	-3	3	2
SMILES	OX1R antag-1	OX1R antag-2	CHO parental Ca	TRPML3 agonist	zfTRPN1 agonist
C[C@H](CO)N1C[C@H](C)[C@@H](CN(C)C)Oc2c(NS(=O)(=O)c3ccc(F)cc3)cccc2C1=O	10	4	-2	nt	nt
COc1ccc(C(C(=O)NCC2CCCO2)N(C(=O)CNC(=O)c2cccs2)c2ccccc2C)cc1OC (stereo not given)	10	-14	2	0	1
Cc1nc(C)c(-c2ccc(SCc3ccccc3C)nn2)s1	23	-21	-35	nt	nt
Cc1ccc(/C=C2\CCC3=C2OC(N)=C(C#N)C3c2ccc(C)cc2)cc1 (stereo not given)	3	48*	41*	7	14
Cc1nnsc1C(=O)N/N=C/c1ccc(OC(F)(F)F)cc1	30	0	-6	0	1
N/C(=N\OC(=O)c1cc([N+](=O)[O-])ccc1Cl)c1ccccn1	46	-7	-5	0	0
O=C(Nc1ccc(Cl)cc1)Nc1ccc(N2CCOCC2)cc1	12	-3	9	1	3
CN1CCN(c2ccc([N+](=O)[O-])cc2S(=O)(=O)N2CCOCC2)CC1	94*	-13	1	0	1
Cc1cc(C)c2c(=O)n(CC(=O)Nc3cccc(F)c3)sc2n1	17	6	22	2	3
Cc1cc(/C=N/n2cnnc2)c(C)n1-c1ccc(OCc2ccc(Cl)cc2)cc1	14	52*	49*	0	0
O=C(Nc1ccc2oc(-c3cccnc3)nc2c1)c1ccco1	32	-16	-15	0	1
CCc1ccc(-c2cc(C)no2)cc1S(=O)(=O)N1CCOc2ccccc21	49*	-27	-19	nt	nt
O=C(Nc1ccc(Br)cc1)Nc1ccccc1F	26	-6	5	4	8
N/C(=N\c1nc2ccccc2o1)NC(=O)/C=C/c1ccccc1	40*	-16	-14	0	0
Nc1scc2c(C(=O)N/N=C/c3ccc(Cl)cc3)nn(-c3ccccc3)c(=O)c12	47*	-1	-2	1	0
CN(CC(=O)Nc1ccccc1Cl)C(=O)CSc1nnc(-c2ccco2)n1C	-5	-18	-13	nt	nt
O=C(/C=C/c1cccc([N+](=O)[O-])c1)Nc1cccc(NC(=O)c2cccs2)c1	70*	-1	-13	0	0
Cc1ccc2nc(-c3ccc(NC(=O)c4ccco4)cc3)[nH]c2c1	13	-13	-5	0	2
COc1ccc(S(=O)(=O)N2CC(C)N(C(=O)N(C)C)C2C)cc1 (stereo not given)	5	-13	-14	nt	nt
NC(=O)c1c(NC(=O)c2ccccc2C(=O)O)sc2c1CCCC2	15	-11	3	nt	nt
Cn1nnnc1SCc1ccc(C(=O)Nc2ccccc2F)cc1	26	-24	-5	1	2
COc1ccc(CN2CCNC(=O)C2CC(=O)NC2CCCCCCC2)cc1C (stereo not given)	-1	-27	-20	nt	nt
CN(C)c1ccc(/C=C/c2nc3ccccc3c(=O)n2-c2ccc(C(=O)O)cc2)cc1	14	83*	64*	nt	nt
Cc1cc(C)cc(NC(=O)COC(=O)Cc2ccccc2F)c1	11	-15	0	nt	nt
Cc1ccccc1NC(=O)C(C)OC(=O)c1ccccc1C(=O)N(C)c1ccccc1 (stereo not given)	12	-9	-18	nt	nt
O=C1c2cccc3c([N+](=O)[O-])ccc(c23)C(=O)N1c1ccccn1	68*	20	17	-2	-2
